From ChEMBL document CHEMBL3227922, “Synthesis and antitumor activity of sugar-ring hydroxyl analogues of daunorubicin” (J Med Chem, 1979)

Columns and labels:
P388 [1] = test: Antitumor activity against mouse P388 cells allografted in CDF1 mouse assessed as tumor inhibition at 200 mg/kg, ip on days 5, 9 and 13 relative to untreated control; assay type: functional; settings: route intraperitoneal
Method in brief: (§1)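 CDF₁ mice given 10⁶ P388 lymphocytic leukemia cells ip on day 0; drug ip on days 5, 9 and 13. Six mice per dose level (five for one compound). T/C % = median survival time as percent of untreated controls. Acute toxic death counted as survival under 5 days after treatment.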

P388 [2] = test: Antitumor activity against mouse P388 cells allografted in CDF1 mouse assessed as tumor inhibition at 12.5 mg/kg, ip on days 5, 9 and 13 relative to untreated control; assay type: functional; settings: route intraperitoneal; method in brief: as §1
P388 [3] = test: Antitumor activity against mouse P388 cells allografted in CDF1 mouse assessed as tumor inhibition at 25 mg/kg, ip on days 5, 9 and 13 relative to untreated control; assay type: functional; settings: route intraperitoneal; method in brief: as §1
P388 [4] = test: Antitumor activity against mouse P388 cells allografted in CDF1 mouse assessed as tumor inhibition at 50 mg/kg, ip on days 5, 9 and 13 relative to untreated control; assay type: functional; settings: route intraperitoneal; method in brief: as §1
Mus musculus [5] = test: Toxicity in CDF1 mouse allografted with mouse P388 cells assessed as survival at 12.5 to 200 mg/kg, ip on days 5, 9 and 13; assay type: organism-based; set-up: dose 12.5-200 mg/kg, route intraperitoneal; settings: in vivo
Method in brief: (§2)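 CDF1 mice were inoculated ip with 10⁶ P388 lymphocytic leukemia cells on day 0. Drug was given ip on days 5, 9 and 13, with six mice per dose level. Read-out was median survival time as percent of untreated controls (T/C). Acute toxic-drug deaths were defined as survival under 5 days after treatment injection.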

P388 [6] = test: Antitumor activity against mouse P388 cells allografted in CDF1 mouse assessed as tumor inhibition at 100 mg/kg, ip on days 5, 9 and 13 relative to untreated control; assay type: functional; settings: route intraperitoneal; method in brief: as §1
Mus musculus [7] = test: Toxicity in BDF1 mouse allografted with mouse B16 cells at 200 mg/kg, ip on day 5; settings: in vivo
B16 [8] = test: Antitumor activity against mouse B16 cells allografted in BDF1 mouse assessed as tumor inhibition at 25 mg/kg, ip on day 5 relative to untreated control; settings: route intraperitoneal
B16 [9] = test: Antitumor activity against mouse B16 cells allografted in BDF1 mouse assessed as tumor inhibition at 12.5 mg/kg, ip on day 5 relative to untreated control; settings: route intraperitoneal
Mus musculus [10] = test: Toxicity in BDF1 mouse allografted with mouse B16 cells at 100 mg/kg, ip on day 5; settings: in vivo
B16 [11] = test: Antitumor activity against mouse B16 cells allografted in BDF1 mouse assessed as tumor inhibition at 50 mg/kg, ip on day 5 relative to untreated control; settings: route intraperitoneal
P388 [12] = test: Antitumor activity against mouse P388 cells allografted in CDF1 mouse assessed as tumor inhibition at 400 mg/kg, ip on days 5, 9 and 13 relative to untreated control; assay type: functional; settings: route intraperitoneal; method in brief: as §1
Mus musculus [13] = test: Toxicity in CDF1 mouse allografted with mouse P388 cells assessed as survival at 25 to 400 mg/kg, ip on days 5, 9 and 13; assay type: organism-based; set-up: dose 25-400 mg/kg, route intraperitoneal; settings: in vivo
Method in brief: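 Median survival time was expressed as percent of untreated controls (T/C). Acute toxic-drug deaths were scored as survival under 5 days after treatment injection.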

Mus musculus [14] = test: Toxicity in CDF1 mouse allografted with mouse P388 cells assessed as survival at 3.13 to 50 mg/kg, ip on days 5, 9 and 13; assay type: organism-based; set-up: dose 3.13-50 mg/kg, route intraperitoneal; settings: in vivo; method in brief: as §2
P388 [15] = test: Antitumor activity against mouse P388 cells allografted in CDF1 mouse assessed as tumor inhibition at 3.13 mg/kg, ip on days 5, 9 and 13 relative to untreated control; assay type: functional; settings: route intraperitoneal; method in brief: as §1
P388 [16] = test: Antitumor activity against mouse P388 cells allografted in CDF1 mouse assessed as tumor inhibition at 6.25 mg/kg, ip on days 5, 9 and 13 relative to untreated control; assay type: functional; settings: route intraperitoneal; method in brief: as §1
P388 [17] = test: Antitumor activity against mouse P388 cells allografted in CDF1 mouse assessed as tumor inhibition at 16 mg/kg, ip on days 5, 9 and 13 relative to untreated control; assay type: functional; settings: route intraperitoneal; method in brief: as §1
P388 [18] = test: Antitumor activity against mouse P388 cells allografted in CDF1 mouse assessed as tumor inhibition at 2 mg/kg, ip on days 5, 9 and 13 relative to untreated control; assay type: functional; settings: route intraperitoneal; method in brief: as §1
P388 [19] = test: Antitumor activity against mouse P388 cells allografted in CDF1 mouse assessed as tumor inhibition at 32 mg/kg, ip on days 5, 9 and 13 relative to untreated control; assay type: functional; settings: route intraperitoneal; method in brief: as §1
Mus musculus [20] = test: Toxicity in BDF1 mouse allografted with mouse B16 cells at 16 mg/kg, ip on day 5; settings: in vivo
B16 [21] = test: Antitumor activity against mouse B16 cells allografted in BDF1 mouse assessed as tumor inhibition at 1 mg/kg, ip on day 5 relative to untreated control; settings: route intraperitoneal
P388 [22] = test: Antitumor activity against mouse P388 cells allografted in CDF1 mouse assessed as tumor inhibition at 4 mg/kg, ip on days 5, 9 and 13 relative to untreated control; assay type: functional; settings: route intraperitoneal; method in brief: as §1
P388 [23] = test: Antitumor activity against mouse P388 cells allografted in CDF1 mouse assessed as tumor inhibition at 8 mg/kg, ip on days 5, 9 and 13 relative to untreated control; assay type: functional; settings: route intraperitoneal; method in brief: as §1
B16 [24] = test: Antitumor activity against mouse B16 cells allografted in BDF1 mouse assessed as tumor inhibition at 4 mg/kg, ip on day 5 relative to untreated control; settings: route intraperitoneal
B16 [25] = test: Antitumor activity against mouse B16 cells allografted in BDF1 mouse assessed as tumor inhibition at 2 mg/kg, ip on day 5 relative to untreated control; settings: route intraperitoneal
Mus musculus [26] = test: Toxicity in CDF1 mouse allografted with mouse P388 cells assessed as survival at 2 to 32 mg/kg, ip on days 5, 9 and 13; assay type: organism-based; set-up: dose 2-32 mg/kg, route intraperitoneal; settings: in vivo; method in brief: as §2
B16 [27] = test: Antitumor activity against mouse B16 cells allografted in BDF1 mouse assessed as tumor inhibition at 16 mg/kg, ip on day 5 relative to untreated control; settings: route intraperitoneal
B16 [28] = test: Antitumor activity against mouse B16 cells allografted in BDF1 mouse assessed as tumor inhibition at 8 mg/kg, ip on day 5 relative to untreated control; settings: route intraperitoneal
Mus musculus [29] = test: Toxicity in CDF1 mouse allografted with mouse P388 cells assessed as survival at 1 to 16 mg/kg, ip on days 5, 9 and 13; assay type: organism-based; set-up: dose 1-16 mg/kg, route intraperitoneal; settings: in vivo; method in brief: as §2
Mus musculus [30] = test: Toxicity in BDF1 mouse allografted with mouse B16 cells at 1 to 16 mg/kg, ip on day 5; settings: in vivo
P388 [31] = test: Antitumor activity against mouse P388 cells allografted in CDF1 mouse assessed as tumor inhibition at 1 mg/kg, ip on days 5, 9 and 13 relative to untreated control; assay type: functional; settings: route intraperitoneal; method in brief: as §1

COc1cccc2c1C(=O)c1c(O)c3c(c(O)c1C2=O)C[C@@](O)(C(C)=O)C[C@@H]3O[C@H]1C[C@H](OC(C)=O)[C@H](OC(C)=O)[C@H](C)O1
T/C (P388 [1]): 186%
T/C (P388 [2]): 100%
T/C (P388 [3]): 108%
T/C (P388 [4]): 110%
Activity (Mus musculus [5]): Non-toxic
T/C (P388 [6]): 155%

COc1cccc2c1C(=O)c1c(O)c3c(c(O)c1C2=O)C[C@@](O)(C(C)=O)C[C@@H]3O[C@H]1C[C@H](O)[C@H](O)[C@H](C)O1
Activity (Mus musculus [7]): Toxic
T/C (B16 [8]): 126%
T/C (B16 [9]): 113%
Activity (Mus musculus [10]): Toxic
T/C (P388 [3]): 125%
T/C (P388 [4]): 183%
T/C (B16 [11]): 146%
T/C (P388 [6]): 156%
T/C (P388 [12]): 89%
Activity (Mus musculus [13]): Non-toxic

COc1cccc2c1C(=O)c1c(O)c3c(c(O)c1C2=O)C[C@@](O)(C(C)=O)C[C@@H]3O[C@@H]1C[C@H](OC(=O)c2ccc([N+](=O)[O-])cc2)[C@H](OC(=O)c2ccc([N+](=O)[O-])cc2)[C@@H](C)O1
Activity (Mus musculus [14]): Non-toxic
T/C (P388 [2]): 110%
T/C (P388 [15]): 101%
T/C (P388 [16]): 106%
T/C (P388 [3]): 107%
T/C (P388 [4]): 105%

COc1cccc2c1C(=O)c1c(O)c3c(c(O)c1C2=O)C[C@@](O)(C(C)=O)C[C@@H]3O[C@H]1C[C@H](OC(=O)c2ccc([N+](=O)[O-])cc2)[C@H](OC(=O)c2ccc([N+](=O)[O-])cc2)[C@@H](C)O1
Activity (Mus musculus [14]): Non-toxic
T/C (P388 [2]): 99%
T/C (P388 [15]): 98%
T/C (P388 [16]): 100%
T/C (P388 [3]): 106%
T/C (P388 [4]): 101%

COc1cccc2c1C(=O)c1c(O)c3c(c(O)c1C2=O)C[C@@](O)(C(C)=O)C[C@@H]3O[C@@H]1C[C@H](O)[C@H](O)[C@@H](C)O1
Activity (Mus musculus [14]): Non-toxic
T/C (P388 [2]): 100%
T/C (P388 [15]): 99%
T/C (P388 [16]): 100%
T/C (P388 [3]): 101%
T/C (P388 [4]): 101%

COc1cccc2c1C(=O)c1c(O)c3c(c(O)c1C2=O)C[C@@](O)(C(C)=O)C[C@@H]3O[C@H]1C[C@H](O)[C@H](O)[C@@H](C)O1
Activity (Mus musculus [14]): Non-toxic
T/C (P388 [2]): 97%
T/C (P388 [15]): 100%
T/C (P388 [16]): 102%
T/C (P388 [3]): 100%
T/C (P388 [4]): 102%

COc1cccc2c1C(=O)c1c(O)c3c(c(O)c1C2=O)C[C@@](O)(C(C)=O)C[C@@H]3O[C@H]1C[C@H](N)[C@H](O)[C@H](C)O1 [DAUNORUBICIN]
T/C (P388 [17]): 122%
T/C (P388 [18]): 116%
T/C (P388 [19]): 97%
Activity (Mus musculus [20]): Toxic
T/C (B16 [21]): 122%
T/C (P388 [22]): 123%
T/C (P388 [23]): 151%
T/C (B16 [24]): 96%
T/C (B16 [25]): 127%
Activity (Mus musculus [26]): Non-toxic

COc1cccc2c1C(=O)c1c(O)c3c(c(O)c1C2=O)C[C@@](O)(C(=O)CO)C[C@@H]3O[C@H]1C[C@H](N)[C@H](O)[C@H](C)O1 [DOXORUBICIN]
T/C (P388 [17]): 114%
T/C (P388 [18]): 132%
T/C (B16 [21]): 118%
T/C (P388 [22]): 149%
T/C (B16 [27]): 156%
T/C (P388 [23]): 150%
T/C (B16 [28]): 150%
T/C (B16 [24]): 132%
Activity (Mus musculus [29]): Non-toxic
T/C (B16 [25]): 122%
Activity (Mus musculus [30]): Non-toxic
T/C (P388 [31]): 118%
